For five compounds, IC50, selectivity ratio and Activity results are on record in ChEMBL document CHEMBL1156362, “Antimalarial (+)-trans-hexahydrodibenzopyran derivatives from Machaerium multiflorum” (J Nat Prod, 2001).

One data set relates to Cryptococcus neoformans. Description: […] activity against Cryptococcus neoformans ATCC 90113 after 48 hrs by microplate assay. Format: functional, organism-based. An outline of the steps: (§1)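 IC50 values were read from a modified 96-well microplate growth-inhibition assay against ATCC strains: C. neoformans 90113, S. aureus 6535 and methicillin-resistant S. aureus 33591. Positive controls were amphotericin B and tetracycline, and DMSO served as the negative control.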

For data set [1], the system named is Staphylococcus aureus. Nature of the data set: Antibacterial activity against Staphylococcus aureus ATCC 6535 after 48 hrs by microplate assay. It counts as functional, organism-based. An outline of the steps: as §1
For data set [2], the system named is Staphylococcus aureus. Description: Antibacterial activity against methicillin-resistant Staphylococcus aureus ATCC 33591 after 48 hrs by microplate assay. It counts as functional, organism-based. An outline of the steps:
as §1

A short description of data set [3]: Selectivity index, ratio of IC50 for african green monkey (Cercopithecus aethiops) Vero cells to IC50 for chloroquine-sensitive Plasmodium falciparum D6. Conditions: read-out: Ratio IC50; call rule not given here. Format: toxicity, cell-based.
Data set [4] can be described thus: Selectivity index, ratio of IC50 for african green monkey (Cercopithecus aethiops) Vero cells to IC50 for chloroquine-resistant Plasmodium falciparum W2. It counts as toxicity, cell-based. The conditions noted are these: read-out: Ratio IC50.
In data set [5] the test system is Plasmodium falciparum. Description: Antimalarial activity against chloroquine-sensitive Plasmodium falciparum D6 by LDH reporter assay. Format: functional, organism-based. (In general: Reporter assays use an easily measured gene product as a stand-in for the process of interest.)
Data set [6] concerns Plasmodium falciparum. Description: Antimalarial activity against chloroquine-resistant Plasmodium falciparum W2 by LDH reporter assay. Format: functional, organism-based.
For data set [7], the target named is Cannabinoid receptor 1 (Homo sapiens) (UniProt P21554). Description: Displacement of [3H]CP-55940 from human recombinant CB1 receptor expressed in HEK293 cells at 1 uM. It counts as cell-based. Summed up:
(§2)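 Radioligand binding assay for the CB1 site, using human recombinant HEK-293 cells as the receptor source. Compounds were screened in a primary assay at 1 and 0.1 µM and expressed as % affinity. A response above 50% of maximum stimulation or inhibition counted as significant. WIN-55,212-2 was the reference, with DMSO as placebo.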
(In general: Loss of bound radioactivity is the signal in a displacement assay; it reports binding, not function.)

Data set [8] has the same target. Nature of the data set: Displacement of [3H]CP-55940 from human recombinant CB1 receptor expressed in HEK293 cells at 0.1 uM. Format: cell-based. An outline of the steps:
as §2

Where [9] appears, read: Cryptococcus neoformans, ATCC 90113, 48 h, read-out: IC50.
The mark [10] stands for this setting: Staphylococcus aureus, ATCC 6535, 48 h, read-out: IC50.
The mark [11] stands for this setting: Staphylococcus aureus, ATCC 33591, 48 h, read-out: IC50.

In brackets after ≈: the same amount, converted by molar mass.

Chain of Cannabinoid receptor 1 (Homo sapiens) (P21554 whole entry): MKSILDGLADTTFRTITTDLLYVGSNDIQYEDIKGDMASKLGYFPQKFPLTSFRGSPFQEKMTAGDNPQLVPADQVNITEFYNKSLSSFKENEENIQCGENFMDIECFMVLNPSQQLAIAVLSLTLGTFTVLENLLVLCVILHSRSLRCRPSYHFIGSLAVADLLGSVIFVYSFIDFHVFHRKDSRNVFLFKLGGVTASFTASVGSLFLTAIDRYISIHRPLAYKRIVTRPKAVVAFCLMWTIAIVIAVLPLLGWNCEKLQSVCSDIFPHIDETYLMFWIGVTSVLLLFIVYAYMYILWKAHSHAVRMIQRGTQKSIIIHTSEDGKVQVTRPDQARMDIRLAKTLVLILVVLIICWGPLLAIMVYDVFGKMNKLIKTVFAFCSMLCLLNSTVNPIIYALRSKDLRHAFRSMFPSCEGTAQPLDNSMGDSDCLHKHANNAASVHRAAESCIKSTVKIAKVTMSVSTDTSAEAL

On to `C[C@@H]1[C@H](O)[C@@H](C)/C=C/C=C/C=C/C=C/C=C/C=C/C=C/[C@H](O[C@@H]2O[C@H](C)[C@@H](O)[C@H](N)[C@@H]2O)C[C@@H]2O[C@](O)(C[C@@H](O)C[C@@H](O)[C@H](O)CC[C@@H](O)C[C@@H](O)CC(=O)O[C@H]1C)C[C@H](O)[C@H]2C(=O)O` [AMPHOTERICIN B], for which the IC50 (usually the concentration needed to halve the response being measured) is 0.375 µg/mL (≈ 0.406 µM) in the data set on Cryptococcus neoformans (setting [9]), “Not Active” in the data set on Staphylococcus aureus [1] and “Not Active” in the data set on Staphylococcus aureus [2].
Take `C[C@@H]1CC[C@H]2[C@@H](C)C(=O)O[C@@H]3O[C@@]4(C)CC[C@@H]1[C@]32OO4` [ARTEMISININ]: the selectivity ratio is more than 952 in data set [3] and more than 1080 in [4].
As to `C[C@H]1CC[C@H]2[C@H](C1)c1c(O)cc(/C=C/c3ccccc3)cc1OC2(C)C` [MACHAERIOL A], the IC50 in the data set on Plasmodium falciparum [5] was found to be 1.5 µg/mL (≈ 4.3 µM); with Plasmodium falciparum [6] it was 0.6 µg/mL (≈ 1.72 µM); in the data set on Cryptococcus neoformans (setting [9]) it was 50 µg/mL (≈ 143 µM); in the data set with Staphylococcus aureus [1] (setting [10]), 15 µg/mL (≈ 43 µM); with Staphylococcus aureus [2] (setting [11]), 10 µg/mL (≈ 28.7 µM). Further, the selectivity ratio in data set [3] is more than 3.2; in data set [4], more than 7.9. Moreover, the Activity in data set [7] came to 7%; in data set [8] it was 10%.
For `C[C@H]1CC[C@H]2[C@H](C1)c1c(O)cc(-c3cc4ccccc4o3)cc1OC2(C)C` [MACHAERIOL B], the IC50 was 0.72 µg/mL (≈ 1.99 µM) in the data set on Plasmodium falciparum [5]; 0.12 µg/mL (≈ 0.331 µM) in the data set with Plasmodium falciparum [6]; “Not Active” in the data set with Cryptococcus neoformans; 5 µg/mL (≈ 13.8 µM) in the data set with Staphylococcus aureus [1] (setting [10]); 4.5 µg/mL (≈ 12.4 µM) in the data set on Staphylococcus aureus [2] (setting [11]). The selectivity ratio in data set [3] is more than 6.6; in [4] it was more than 40. In addition, the Activity in data set [7] is -3%; in [8] it was 3%.
On to `CN(C)[C@@H]1C(O)=C(C(N)=O)C(=O)[C@@]2(O)C(O)=C3C(=O)c4c(O)cccc4[C@@](C)(O)[C@H]3C[C@@H]12` [TETRACYCLINE], for which the 50% inhibitory concentration (IC50) in the data set with Staphylococcus aureus [1] (setting [10]) and with Staphylococcus aureus [2] (setting [11]) was 0.15 µg/mL (≈ 0.338 µM) throughout.
